Data reported in ChEMBL document CHEMBL4689842, “EUbOPEN Chemogenomics Library wave 1” (2021).
Where “and” joins values, the source holds several entries; their conditions need not be identical. Equal entries are not always repeated.

Test system: HEK-293T
Test: Multiplex assay against HEK293T;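 on Population Tubulin-Different-Phenotype (%): share of the cells with healthy nuclei that show this phenotype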
Format: toxicity, cell-based
Conditions: human
Outline: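 Imaging took place on a CQ1 microscope at 37°C and 5% CO2 once compound had been added to live cells stained at seeding with Hoechst33342, BioTracker Green Microtubule Cytoskeleton Dye, MitoTracker Red and Annexin V Alexa Fluor 680. CellPathfinder machine-learning gating classed cells as Hoechst high-intensity objects or normal cells, classed normal cells as having healthy, pyknosed or fragmented nuclei, and classed pyknosed cells as mitotic or apoptotic. Tubulin, mitochondrial-mass and membrane-permeability phenotypes are per cents of the healthy-nucleus cells.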

[1] = 12 h, 1 µM, compound concentration 1 uM, replicate 1
[2] = 12 h, 1 µM, compound concentration 1 uM, replicate 2
[3] = 12 h, 10 µM, compound concentration 10 uM, replicate 1
[4] = 12 h, 10 µM, compound concentration 10 uM, replicate 2
[5] = 24 h, 1 µM, compound concentration 1 uM, replicate 1
[6] = 24 h, 1 µM, compound concentration 1 uM, replicate 2
[7] = 24 h, 10 µM, compound concentration 10 uM, replicate 1
[8] = 24 h, 10 µM, compound concentration 10 uM, replicate 2
[9] = 48 h, 1 µM, compound concentration 1 uM, replicate 1
[10] = 48 h, 1 µM, compound concentration 1 uM, replicate 2
[11] = 48 h, 10 µM, compound concentration 10 uM, replicate 1
[12] = 48 h, 10 µM, compound concentration 10 uM, replicate 2

For `CNC(=O)Nc1ccc(-c2nc(N3CC4CCC(C3)O4)c3cnn(C4CCC5(CC4)OCCO5)c3n2)cc1`, the “Population Apoptotic (%)” value [1] was 55%, the “Population Fragmented Nuclei (%)” value [1] was 24% and the “Population Healthy Nuclei (%)” value [1] was 6%. The “Population Hoechst High Intensity Objects (%)” value [1] was 20%, the “Population Membrane Permeable-Phenotype (%)” value [1] was 0% and the “Population Mitochondria Different-Phenotype (%)” value [1] was 75%. For the same compound, the “Population Mitotic Cells (%)” value [1] was 44%, the “Population Normal (%)” value [1] was 79% and the “Population Pyknosed Nuclei (%)” value [1] was 68%. The “Population Tubulin-Different-Phenotype (%)” value [1] was 50%, the “Total Cell Count” value [1] was 149 and the “Population Apoptotic (%)” value [2] was 23%. For the same compound, the “Population Fragmented Nuclei (%)” value [2] was 9%, the “Population Healthy Nuclei (%)” value [2] was 26% and the “Population Hoechst High Intensity Objects (%)” value [2] was 10%. The “Population Membrane Permeable-Phenotype (%)” value [2] was 8%, the “Population Mitochondria Different-Phenotype (%)” value [2] was 32% and the “Population Mitotic Cells (%)” value [2] was 76%. The “Population Normal (%)” value [2] was 89%, the “Population Pyknosed Nuclei (%)” value [2] was 64% and the “Population Tubulin-Different-Phenotype (%)” value [2] was 24%. For the same compound, the “Total Cell Count” value [2] was 155, the “Population Apoptotic (%)” value [3] was 76% and the “Population Fragmented Nuclei (%)” value [3] was 18%. The “Population Healthy Nuclei (%)” value [3] was 7%, the “Population Hoechst High Intensity Objects (%)” value [3] was 26% and the “Population Membrane Permeable-Phenotype (%)” value [3] was 11%. The “Population Mitochondria Different-Phenotype (%)” value [3] was 88%, the “Population Mitotic Cells (%)” value [3] was 23% and the “Population Normal (%)” value [3] was 73%. For the same compound, the “Population Pyknosed Nuclei (%)” value [3] was 73%, the “Population Tubulin-Different-Phenotype (%)” value [3] was 88% and the “Total Cell Count” value [3] was 167. The “Population Apoptotic (%)” value [4] was 56%, the “Population Fragmented Nuclei (%)” value [4] was 8% and the “Population Healthy Nuclei (%)” value [4] was 8%. For the same compound, the “Population Hoechst High Intensity Objects (%)” value [4] was 7%, the “Population Membrane Permeable-Phenotype (%)” value [4] was 6% and the “Population Mitochondria Different-Phenotype (%)” value [4] was 100%. For the same compound, the “Population Mitotic Cells (%)” value [4] was 43%, the “Population Normal (%)” value [4] was 92% and the “Population Pyknosed Nuclei (%)” value [4] was 82%. The “Population Tubulin-Different-Phenotype (%)” value [4] was 100%, the “Total Cell Count” value [4] was 182 and the “Population Apoptotic (%)” value [5] was 68%. The “Population Fragmented Nuclei (%)” value [5] was 32%, the “Population Healthy Nuclei (%)” value [5] was 5% and the “Population Hoechst High Intensity Objects (%)” value [5] was 29%. The “Population Membrane Permeable-Phenotype (%)” value [5] was 16%, the “Population Mitochondria Different-Phenotype (%)” value [5] was 66% and the “Population Mitotic Cells (%)” value [5] was 31%. The “Population Normal (%)” value [5] was 70%, the “Population Pyknosed Nuclei (%)” value [5] was 61% and the “Population Tubulin-Different-Phenotype (%)” value [5] was 16%. The “Total Cell Count” value [5] was 151, the “Population Apoptotic (%)” value [6] was 21% and the “Population Fragmented Nuclei (%)” value [6] was 12%. The “Population Healthy Nuclei (%)” value [6] was 34%, the “Population Hoechst High Intensity Objects (%)” value [6] was 10% and the “Population Membrane Permeable-Phenotype (%)” value [6] was 8%. For the same compound, the “Population Mitochondria Different-Phenotype (%)” value [6] was 35%, the “Population Mitotic Cells (%)” value [6] was 78% and the “Population Normal (%)” value [6] was 89%. For the same compound, the “Population Pyknosed Nuclei (%)” value [6] was 53%, the “Population Tubulin-Different-Phenotype (%)” value [6] was 20% and the “Total Cell Count” value [6] was 158. For the same compound, the “Population Apoptotic (%)” value [7] was 81%, the “Population Fragmented Nuclei (%)” value [7] was 23% and the “Population Healthy Nuclei (%)” value [7] was 3%. For the same compound, the “Population Hoechst High Intensity Objects (%)” value [7] was 27%, the “Population Membrane Permeable-Phenotype (%)” value [7] was 25% and the “Population Mitochondria Different-Phenotype (%)” value [7] was 75%. The “Population Mitotic Cells (%)” value [7] was 18%, the “Population Normal (%)” value [7] was 72% and the “Population Pyknosed Nuclei (%)” value [7] was 73%. The “Population Tubulin-Different-Phenotype (%)” value [7] was 75%, the “Total Cell Count” value [7] was 165 and the “Population Apoptotic (%)” value [8] was 68%. The “Population Fragmented Nuclei (%)” value [8] was 10%, the “Population Healthy Nuclei (%)” value [8] was 17% and the “Population Hoechst High Intensity Objects (%)” value [8] was 11%. For the same compound, the “Population Membrane Permeable-Phenotype (%)” value [8] was 17%, the “Population Mitochondria Different-Phenotype (%)” value [8] was 85% and the “Population Mitotic Cells (%)” value [8] was 31%. For the same compound, the “Population Normal (%)” value [8] was 88%, the “Population Pyknosed Nuclei (%)” value [8] was 72% and the “Population Tubulin-Different-Phenotype (%)” value [8] was 96%. For the same compound, the “Total Cell Count” value [8] was 182, the “Population Apoptotic (%)” value [9] was 62% and the “Population Fragmented Nuclei (%)” value [9] was 46%. The “Population Healthy Nuclei (%)” value [9] was 3%, the “Population Hoechst High Intensity Objects (%)” value [9] was 33% and the “Population Membrane Permeable-Phenotype (%)” value [9] was 0%. For the same compound, the “Population Mitochondria Different-Phenotype (%)” value [9] was 66%, the “Population Mitotic Cells (%)” value [9] was 37% and the “Population Normal (%)” value [9] was 66%. For the same compound, the “Population Pyknosed Nuclei (%)” value [9] was 50%, the “Population Tubulin-Different-Phenotype (%)” value [9] was 33% and the “Total Cell Count” value [9] was 144. For the same compound, the “Population Apoptotic (%)” value [10] was 34%, the “Population Fragmented Nuclei (%)” value [10] was 13% and the “Population Healthy Nuclei (%)” value [10] was 46%. The “Population Hoechst High Intensity Objects (%)” value [10] was 11%, the “Population Membrane Permeable-Phenotype (%)” value [10] was 1% and the “Population Mitochondria Different-Phenotype (%)” value [10] was 50%. For the same compound, the “Population Mitotic Cells (%)” value [10] was 65%, the “Population Normal (%)” value [10] was 88% and the “Population Pyknosed Nuclei (%)” value [10] was 40%. The “Population Tubulin-Different-Phenotype (%)” value [10] was 61%, the “Total Cell Count” value [10] was 138 and the “Population Apoptotic (%)” value [11] was 84%. The “Population Fragmented Nuclei (%)” value [11] was 35%, the “Population Healthy Nuclei (%)” value [11] was 8% and the “Population Hoechst High Intensity Objects (%)” value [11] was 23%. The “Population Membrane Permeable-Phenotype (%)” value [11] was 11%, the “Population Mitochondria Different-Phenotype (%)” value [11] was 100% and the “Population Mitotic Cells (%)” value [11] was 15%. The “Population Normal (%)” value [11] was 76%, the “Population Pyknosed Nuclei (%)” value [11] was 56% and the “Population Tubulin-Different-Phenotype (%)” value [11] was 100%. The “Total Cell Count” value [11] was 146, the “Population Apoptotic (%)” value [12] was 65% and the “Population Fragmented Nuclei (%)” value [12] was 8%. For the same compound, the “Population Healthy Nuclei (%)” value [12] was 40%, the “Population Hoechst High Intensity Objects (%)” value [12] was 8% and the “Population Membrane Permeable-Phenotype (%)” value [12] was 1%. For the same compound, the “Population Mitochondria Different-Phenotype (%)” value [12] was 83%, the “Population Mitotic Cells (%)” value [12] was 34% and the “Population Normal (%)” value [12] was 91%. The “Population Pyknosed Nuclei (%)” value [12] was 51%, the “Population Tubulin-Different-Phenotype (%)” value [12] was 90% and the “Total Cell Count” value [12] was 181.
In the case of `CN1CCN(Cc2cc(NC(=O)c3ccc4c(c3)CN(c3ccccc3)CC4)cc(C(F)(F)F)c2)CC1`, the “Population Apoptotic (%)” value [1] was 37% and 18%, the “Population Fragmented Nuclei (%)” value [1] was 18% and 16% and the “Population Healthy Nuclei (%)” value [1] was 48% and 58%. The “Population Hoechst High Intensity Objects (%)” value [1] was 35% and 18%, the “Population Membrane Permeable-Phenotype (%)” value [1] was 16% and 8% and the “Population Mitotic Cells (%)” value [1] was 62% and 81%. The “Population Normal (%)” value [1] was 64% and 81%, the “Population Pyknosed Nuclei (%)” value [1] was 32% and 24% and the “Total Cell Count” value [1] was 601 and 582. For the same compound, the “Population Apoptotic (%)” value [2] was 20% and 14%, the “Population Fragmented Nuclei (%)” value [2] was 4% and 5% and the “Population Healthy Nuclei (%)” value [2] was 80% and 87%. The “Population Mitochondria Different-Phenotype (%)” value [2] was 36% and 15%, the “Population Mitotic Cells (%)” value [2] was 79% and 85% and the “Population Normal (%)” value [2] was 89% and 97%. The “Population Pyknosed Nuclei (%)” value [2] was 15% and 6%, the “Total Cell Count” value [2] was 1350 and 1353 and the “Population Apoptotic (%)” value [5] was 45% and 17%. For the same compound, the “Population Fragmented Nuclei (%)” value [5] was 18% and 14%, the “Population Healthy Nuclei (%)” value [5] was 63% and 71% and the “Population Mitochondria Different-Phenotype (%)” value [5] was 35% and 12%. For the same compound, the “Population Mitotic Cells (%)” value [5] was 54% and 82%, the “Population Normal (%)” value [5] was 70% and 90% and the “Population Pyknosed Nuclei (%)” value [5] was 18% and 14%. For the same compound, the “Total Cell Count” value [5] was 559 and 631, the “Population Apoptotic (%)” value [6] was 11% and the “Population Fragmented Nuclei (%)” value [6] was 13% and 16%. The “Population Healthy Nuclei (%)” value [6] was 78% and 81%, the “Population Mitotic Cells (%)” value [6] was 88% and the “Population Normal (%)” value [6] was 89% and 96%. For the same compound, the “Total Cell Count” value [6] was 1856 and 2285.
